In one test the test system is DU-145. Kind of test: Growth inhibition of human DU145 cells after 96 hrs by trypan blue exclusion assay. Format: functional. As to conditions: DU-145, 96 h.
For another test, the system named is K562. The test can be described thus: Growth inhibition of human K562 cells expressing p210Bcr/Abl after 96 hrs by trypan blue exclusion assay. Format: functional, cell-based. The conditions noted are these: K562, 96 h. The method, boiled down:
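K562 cells were kept in RPMI with 10% FBS and penicillin–streptomycin at 37 °C under 5% CO2. Cells were seeded at 1 × 10^5 cells/mL with a range of compound concentrations, using DMSO as the negative control. After 96 h, viability was counted by Trypan blue exclusion and expressed as percent of DMSO control to derive GI50.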

By GI50 is commonly meant the concentration that inhibits growth by half.

As for `Cc1ccc(S(=O)(=O)/C(=C/c2cc(C)ccc2C)C(=O)c2ccc(Cl)cc2)cc1`, the concentration for 50% growth inhibition (GI50) in the test with DU-145 and in the test on K562 was 1 µM each time.
With `Cc1ccsc1/C=C(/SCc1ccccc1F)C(=O)c1ccc(Cl)cc1`, the GI50 in the test on DU-145 and in the test with K562 was 50 µM each time.
As for `O=C(/C(=C\c1ccc(F)cc1F)S(=O)(=O)c1ccc(Br)cc1)c1ccc(Br)cc1`, the concentration for 50% growth inhibition (GI50) with DU-145 came to 7.5 µM; in the test with K562, 1 µM.
For `Cc1ccc(CS/C(=C/c2cc([N+](=O)[O-])ccc2F)C(=O)c2ccc(Cl)cc2)cc1` the same measures were 1 µM and 1 µM.
The matching figures for `COc1ccc(C(=O)/C(=C\c2ccc(Br)cc2)Sc2ccc(F)cc2)cc1`: over 100 µM and over 100 µM.
The matching figures for `O=C(/C(=C\c1ccc(OCc2ccccc2)cc1)S(=O)(=O)Cc1ccc(Cl)cc1)c1ccc(Cl)cc1`: 1 µM and 1 µM.
As to `COc1ccc(S(=O)(=O)/C(=C/c2ccc(Cl)cc2Cl)C(=O)c2ccc(Br)cc2)cc1`, the 50% growth inhibitory concentration (GI50) with DU-145 and with K562 was 20 µM each time.
For `Cc1ccc(C)c(/C=C(/SCc2ccc(F)cc2)C(=O)c2ccc(Br)cc2)c1`, the concentration for 50% growth inhibition (GI50) was determined as 1 µM in the test with DU-145 and 50 µM in the test with K562.
For `Cc1ccc(CS/C(=C/c2c[nH]c3ccc(Br)cc23)C(=O)c2ccc(Cl)cc2)cc1` the same measures were 1 µM and 1 µM.
For `O=C(/C(=C\c1ccc(F)cc1C(F)(F)F)[S+]([O-])Cc1ccc(Cl)cc1)c1ccc(Cl)cc1` (stereo unspecified), the GI50 in the test on DU-145 and in the test with K562 was 50 µM each time.
As to `Cc1ccc(CS(=O)(=O)/C(=C/c2ccc(Cl)cc2)C(=O)c2ccc(Cl)cc2)cc1`, the concentration for 50% growth inhibition (GI50) in the test on DU-145 and in the test on K562 was 25 µM each time.
As to `CN(C)c1ccc(/C=C(\C(=O)c2ccc(Cl)cc2)S(=O)(=O)c2ccc(Br)cc2)cc1`, the figures for the GI50 with DU-145 and in the test with K562 were over 100 µM and 50 µM, respectively.
For `CCOc1ccc(/C=C(/SCc2ccc(C)cc2)C(=O)c2ccc(Cl)cc2)cc1OC` the same measures were 25 µM and 25 µM.
`O=C(/C(=C\c1ccc(Cl)cc1)SCc1ccc(Br)cc1)c1ccccc1Cl`: the figures for the 50% growth inhibitory concentration (GI50) in the test on DU-145 and in the test on K562 were 25 µM and 1 µM, respectively.
For `COc1ccc(S/C(=C/c2ccc(Cl)cc2Cl)C(=O)c2ccc(Br)cc2)cc1` the same measures were 1 µM and 1 µM.
On to `Cc1ccc(/C=C(\C(=O)c2ccc([N+](=O)[O-])cc2)S(=O)(=O)Cc2ccc(Cl)cc2)s1`, for which the concentration for 50% growth inhibition (GI50) in the test with DU-145 was determined as 25 µM; with K562, 10 µM.
As for `Cc1ccc(CS/C(=C/c2cc(C)ccc2C)C(=O)c2ccc(Cl)cc2)cc1`, the GI50 in the test on DU-145 and in the test with K562 was 10 µM each time.
Regarding `COc1ccc(/C=C(\C(=O)c2ccc(Cl)cc2)S(=O)(=O)c2ccc(Br)cc2)cc1O`, the concentration for 50% growth inhibition (GI50) in the test with DU-145 and in the test with K562 was 10 µM in each case.
Turning to `Cc1ccc(S/C(=C/c2c(O)cc(O)cc2O)C(=O)c2ccc(Br)cc2)cc1`, the results for the GI50 with DU-145 and in the test with K562 were over 100 µM and 50 µM, respectively.
For `O=C(/C(=C\c1ccc([N+](=O)[O-])c(O)c1)SCc1ccc(Br)cc1)c1cc(Cl)ccc1O` the same measures were 10 µM and 10 µM.
On to `O=C(/C(=C\c1ccc(O)c([N+](=O)[O-])c1)Sc1ccc(Br)cc1)c1ccc(Br)cc1`, for which the GI50 in the test on DU-145 and with K562 was 1 µM each time.
For `Cc1ccsc1/C=C(/SCc1ccc(F)cc1)C(=O)c1ccc(Br)cc1`, the results for the GI50 in the test on DU-145 and in the test with K562 were 50 µM and over 100 µM, respectively.
For `COc1ccsc1/C=C(\C(=O)c1ccc(Br)cc1)S(=O)(=O)Cc1ccc(Cl)cc1`, the GI50 with DU-145 came out at 50 µM; in the test with K562 it was 25 µM.
For `O=C(/C(=C/c1ccc(Cl)cc1)Cc1c[nH]c2ccccc12)c1ccc(Cl)cc1Cl`, the 50% growth inhibitory concentration (GI50) in the test with DU-145 and with K562 was 10 µM throughout.
`Cc1ccc(S(=O)(=O)/C(=C/c2ccccc2F)C(=O)c2ccc(Cl)cc2)cc1`: the 50% growth inhibitory concentration (GI50) in the test with DU-145 was 2.5 µM; in the test on K562 it was 1 µM.
For `Cc1ccc(C)c(/C=C(\C(=O)c2ccc(Br)cc2)S(=O)(=O)Cc2ccc(F)cc2)c1` the same measures were 1 µM and 1 µM.
Turning to `Cc1ccc(S/C(=C/c2ccc[nH]2)C(=O)c2ccc(Cl)cc2)cc1`, the GI50 with DU-145 and with K562 was 10 µM throughout.
For the compound `CSc1ccc(/C=C(\C(=O)c2ccc(Br)cc2)S(=O)(=O)Cc2ccc(F)cc2)cc1`, the 50% growth inhibitory concentration (GI50) in the test on DU-145 was 50 µM; with K562, over 100 µM.
Consider `O=C(/C(=C\c1ccc(O)c([N+](=O)[O-])c1)SCc1ccc(Br)cc1)c1ccc(O)cc1O`, for which the GI50 in the test on DU-145 was over 100 µM; in the test with K562 it was 50 µM.
For `CC(=O)c1ccc(/C=C(/Sc2ccc(C)cc2)C(=O)c2ccc(Br)cc2)cc1` the same measures were 50 µM and 50 µM.
For `O=C(/C(=C\c1ccccc1OCc1ccccc1)Sc1ccc(Br)cc1)c1ccc(Cl)cc1` the same measures were 10 µM and 10 µM.
The matching figures for `Cc1ccc(CS(=O)(=O)/C(=C/c2cc(C)ccc2C)C(=O)c2ccc(Cl)cc2)cc1`: 1 µM and 1 µM.
As for `Cc1ccc(S/C(=C/c2ccc(-c3ccccc3)cc2)C(=O)c2ccc(Cl)cc2)cc1`, the figures for the GI50 in the test with DU-145 and with K562 were 50 µM and 25 µM, respectively.
Take `CCOc1ccc(/C=C(/SCc2ccc(Cl)c(Cl)c2)C(=O)c2ccc(Cl)cc2)cc1OC`: the 50% growth inhibitory concentration (GI50) is 25 µM in the test with DU-145 and 1 µM in the test with K562.
`O=C(/C(=C\c1ccc(Br)c(O)c1)Sc1ccc(Br)cc1)c1ccc(Br)cc1`: the concentration for 50% growth inhibition (GI50) in the test with DU-145 and in the test with K562 was 1 µM in each case.
As for `O=C(/C(=C\c1ccc(Br)cc1)Sc1ccccc1Br)c1ccc(Br)cc1`, the results for the GI50 in the test on DU-145 and in the test with K562 were 1 µM and 8 µM, respectively.
The matching figures for `COc1ccc(/C=C(/Sc2ccc(C)cc2)C(=O)c2ccc(Cl)cc2)cc1O`: 1 µM and 1 µM.
The matching figures for `COc1ccccc1/C=C(\C(=O)c1ccc(Cl)cc1)S(=O)(=O)c1ccc(C)cc1`: 1 µM and 1 µM.
As to `Cc1ccc(S/C(=C/c2c(O)cc(O)cc2O)C(=O)c2ccc(Cl)cc2)cc1`, the concentration for 50% growth inhibition (GI50) in the test with DU-145 and in the test with K562 was over 100 µM each time.
Take `O=C(/C(=C\c1c(O)cc(O)cc1O)Sc1ccccc1Br)c1ccc(Cl)cc1`: the GI50 in the test on DU-145 and in the test on K562 was over 100 µM each time.
Turning to `CCOc1ccc(/C=C(/Sc2ccc(C)cc2)C(=O)c2ccc(Cl)cc2)cc1OC`, the GI50 is 25 µM in the test on DU-145 and 10 µM with K562.
The matching figures for `COc1ccccc1/C=C(\C(=O)c1ccc(Cl)cc1)S(=O)(=O)Cc1ccc(Cl)c(Cl)c1`: 1 µM and 1 µM.
The matching figures for `Cc1ccc(CS/C(=C/c2ccc(Br)cc2)C(=O)c2ccc(Cl)cc2)cc1`: 10 µM and 1 µM.
As for `O=C(/C(=C\c1ccc(F)cc1C(F)(F)F)SCc1ccc(F)cc1)c1ccc(Br)cc1`, the GI50 in the test on DU-145 and in the test with K562 was 10 µM each time.
On to `O=C(/C(=C\c1ccccc1OCc1ccccc1)S(=O)(=O)c1ccc(F)cc1)c1ccc(Cl)cc1`, for which the GI50 in the test on DU-145 and in the test on K562 was 1 µM each time.
Take `COc1ccc(C(=O)/C(=C\c2ccc(Cl)cc2)Sc2ccc(F)cc2)cc1`: the GI50 in the test with DU-145 and in the test on K562 was over 100 µM throughout.
As for `COc1ccc(/C=C(/Sc2ccc(Br)cc2)C(=O)c2ccc(Cl)cc2)cc1`, the GI50 with DU-145 came to 50 µM; in the test with K562, 1 µM.
In the case of `N#Cc1ccc(C(=O)/C(=C\c2ccc(O)c([N+](=O)[O-])c2)SCc2ccc(Br)cc2)cc1`, the GI50 with DU-145 and with K562 was 10 µM each time.
Turning to `COc1ccccc1/C=C(\C(=O)c1ccc(Cl)cc1)S(=O)(=O)c1ccc(Br)cc1`, the GI50 with DU-145 and in the test on K562 was 10 µM each time.
Consider `Cc1ccsc1/C=C(/SCc1ccc(Cl)cc1)C(=O)c1ccc(Br)cc1`, for which the GI50 in the test on DU-145 and in the test with K562 was 25 µM in each case.
`O=C(/C(=C\c1ccccc1OCc1ccccc1)SCc1ccc(F)cc1)c1ccc(Br)cc1`: the GI50 in the test with DU-145 and in the test on K562 was 1 µM throughout.
Regarding `Cc1ccc(CS/C(=C/c2ccccc2F)C(=O)c2ccc(Br)cc2)cc1`, the concentration for 50% growth inhibition (GI50) was 10 µM in the test with DU-145 and 1 µM with K562.
Turning to `Cc1cc(F)ccc1/C=C(/SCc1ccc(F)cc1)C(=O)c1ccc(Br)cc1`, the GI50 in the test on DU-145 and with K562 was 10 µM each time.
On to `COc1cc(OC)c(/C=C(\C(=O)c2ccc(Cl)cc2)S(=O)(=O)c2ccc(Br)cc2)c(OC)c1`, for which the GI50 in the test on DU-145 and in the test with K562 was over 100 µM in each case.
For `O=C(/C(=C\c1c(O)cc(O)cc1O)SCc1ccc(Cl)cc1Cl)c1ccc(Cl)cc1`, the figures for the concentration for 50% growth inhibition (GI50) with DU-145 and in the test on K562 were 25 µM and over 100 µM, respectively.
On to `COc1ccc(C(=O)/C(=C\c2ccc(Cl)cc2)S(=O)(=O)c2ccc(Cl)cc2)cc1`, for which the GI50 in the test on DU-145 and in the test on K562 was 4 µM each time.
For the compound `O=C(/C(=C\c1cc(Cl)cc(Cl)c1Cl)S(=O)(=O)Cc1ccc(Cl)cc1)c1ccc(Br)cc1`, the GI50 with DU-145 and in the test with K562 was 1 µM throughout.
As for `CCOc1cc(/C=C(\C(=O)c2ccc(Cl)cc2)S(=O)(=O)Cc2ccc(Cl)cc2)ccc1O`, the GI50 in the test on DU-145 and in the test with K562 was 10 µM throughout.
As to `Cc1ccc(S(=O)(=O)/C(=C/c2sccc2C)C(=O)c2ccc(Cl)cc2)cc1`, the GI50 with DU-145 and in the test with K562 was 10 µM in each case.
As for `COc1ccc(/C=C(/Sc2ccc(F)cc2)C(=O)c2ccc(OC)cc2)cc1`, the GI50 in the test on DU-145 was 25 µM; with K562, 1 µM.
The matching figures for `O=C(/C(=C\c1c(O)cc(O)cc1O)S(=O)(=O)c1ccccc1Br)c1ccc(Cl)cc1`: 50 µM and 50 µM.
For `COc1ccc(C(=O)/C(=C\c2ccc(O)c([N+](=O)[O-])c2)SCc2ccc(Br)cc2)cc1` the same measures were 10 µM and 10 µM.
On to `O=C(/C(=C\OCc1ccccc1)S(=O)(=O)c1ccccc1Cl)c1ccc(Cl)cc1`, for which the concentration for 50% growth inhibition (GI50) in the test on DU-145 and in the test on K562 was 1 µM throughout.

Source of the values: ChEMBL document CHEMBL1240409, “Design, synthesis and evaluation of (E)-alpha-benzylthio chalcones as novel inhibitors of BCR-ABL kinase” (Bioorg Med Chem, 2010).
